Results collected from several papers.
Lines come from different studies, so protocols differ.
Target: D(1A) dopamine receptor (DRD1, Homo sapiens, UniProt P21728)

SMILES | effect on | mode | method | quantity | result
CCCOc1cc2c(cc1O)[C@@H]1Cc3c(Br)cc(O)c(OCC(F)(F)F)c3CN1CC2 | cAMP | antagonist | TR-FRET | IC50 | 248 nM
CCCCN1CCC(COC(=O)c2ccc(N)c(OCF)c2)CC1 | cell-free assay |  | radioligand | Ki | > 10000 nM
CCCOc1cc2c(cc1O)[C@@H]1Cc3c(Br)cc(O)c(OCC(F)F)c3CN1CC2 | cAMP | antagonist | TR-FRET | IC50 | 1450 nM
O=C1c2ccccc2CCN1CCCCN1CCN(c2cccc(Cl)c2Cl)CC1 | cell-free assay |  | radioligand | Ki | 511 nM
CCOCc1nc(O)c(-c2nnc(Cc3ccc(Cl)cn3)o2)c(O)c1-c1c(OC)cccc1OC | ligand displacement |  | radioligand | IC50 | > 30000 nM
CN(CCCCNC(=O)c1cc2ccccc2[nH]1)[C@@H]1Cc2cccc3[nH]c(=O)n(c23)C1 | ligand displacement |  | radioligand | Ki | > 7900 nM
COc1ccc2c(c1)C(=O)N(CCCN1CCN(c3ccccc3OC)CC1)C2 | cell-free assay |  | radioligand | Ki | 6220 nM
CCCCOc1c(O)cc(Br)c2c1CN1CCc3cc(OCC(F)F)c(O)cc3[C@@H]1C2 | cAMP | antagonist | TR-FRET | IC50 | 318 nM
C[C@@H]1Cc2ccccc2N1C(=O)NCCCCN(C)[C@@H]1Cc2cccc3[nH]c(=O)n(c23)C1 | ligand displacement |  | radioligand | Ki | > 10000 nM
O=C1c2ccccc2CCN1CCCCN1CCN(c2ccccn2)CC1 | cell-free assay |  | radioligand | Ki | 1660 nM
